Key:
[1] = molecular target: T1, Retinoblastoma-associated protein (Homo sapiens, UniProt P06400); test: ChEBML_1684306
T1 sequence (P06400 whole entry): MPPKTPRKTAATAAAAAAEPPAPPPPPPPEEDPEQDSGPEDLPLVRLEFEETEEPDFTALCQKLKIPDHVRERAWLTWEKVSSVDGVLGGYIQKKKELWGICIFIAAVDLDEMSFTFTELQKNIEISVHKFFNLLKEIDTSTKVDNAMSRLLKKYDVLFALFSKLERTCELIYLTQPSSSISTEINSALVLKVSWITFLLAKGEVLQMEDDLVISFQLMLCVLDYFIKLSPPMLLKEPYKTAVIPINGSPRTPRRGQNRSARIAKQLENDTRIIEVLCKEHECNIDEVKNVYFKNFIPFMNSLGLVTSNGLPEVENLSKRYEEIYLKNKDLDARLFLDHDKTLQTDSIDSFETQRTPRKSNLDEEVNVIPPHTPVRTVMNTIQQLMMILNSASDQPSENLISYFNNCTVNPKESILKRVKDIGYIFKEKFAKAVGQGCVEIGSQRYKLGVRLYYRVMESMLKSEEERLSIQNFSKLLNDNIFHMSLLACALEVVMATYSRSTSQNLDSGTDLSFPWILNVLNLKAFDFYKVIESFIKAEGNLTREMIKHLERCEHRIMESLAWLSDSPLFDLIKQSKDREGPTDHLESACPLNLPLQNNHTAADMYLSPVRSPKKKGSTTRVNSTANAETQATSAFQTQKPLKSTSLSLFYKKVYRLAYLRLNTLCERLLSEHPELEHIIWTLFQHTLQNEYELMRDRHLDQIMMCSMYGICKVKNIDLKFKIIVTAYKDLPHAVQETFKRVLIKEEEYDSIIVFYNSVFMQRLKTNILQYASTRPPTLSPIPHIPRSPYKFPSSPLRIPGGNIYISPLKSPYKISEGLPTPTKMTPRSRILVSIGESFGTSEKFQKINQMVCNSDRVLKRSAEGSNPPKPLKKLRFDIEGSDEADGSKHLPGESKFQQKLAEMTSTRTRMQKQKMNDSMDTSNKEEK

[2] = molecular target: T1, Retinoblastoma-associated protein; test: Inhibition of retinoblastoma protein phosphorylation in human MDA-MB-231 cells after 16 hrs by Hoechst 33342 staining based fluorescence assay
Summary of the method: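 Fixation in 3.7% formaldehyde, 0.1% Triton X permeabilization, anti-pRb primary with Dylight 549 secondary; nuclei counterstained with Hoechst 33342; high-content imaging on ArrayScan reader.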

| SMILES | IC50 [1] | IC50 [2] |
| --- | --- | --- |
| c1ccc(CNC2CCc3c([nH]c4ccccc34)C2)cc1 (stereo not drawn) | 6.92 µM | – |
| O=C(NC1CCc2c([nH]c3ccccc23)C1)c1ccccc1F (stereo not drawn) | > 100 µM | – |
| c1ccc2c3c([nH]c2c1)C(NC1CCCC1)CCC3 (stereo not drawn) | 10 µM | – |
| Cc1ccc(CNC2CCc3c([nH]c4ccc(C)cc34)C2)cc1 (stereo not drawn) | 2.9 µM | – |
| O=S(=O)(NC1CCCc2c1[nH]c1ccccc21)c1ccc(F)cc1 (stereo not drawn) | 9.2 µM | – |
| Cc1ccc(CNC2CCc3c(n(C)c4ccccc34)C2)cc1 (stereo not drawn) | 3.5 µM | – |
| c1ccc2c3c([nH]c2c1)CC(NC1CCCCC1)CC3 (stereo not drawn) | 11 µM | – |
| c1ccc2c3c([nH]c2c1)C(NC1CCCCC1)CCC3 (stereo not drawn) | 15 µM | – |
| N#Cc1ccc(S(=O)(=O)NC2CCc3c([nH]c4ccccc34)C2)cc1 (stereo not drawn) | > 100 µM | – |
| Cc1ccc2[nH]c3c(c2c1)CCC(NC1CCC(C)C1)C3 (stereo not drawn) | 2 µM | – |
| CC1CCC(NC2CCCc3c2[nH]c2ccc([N+](=O)[O-])cc32)C1 (stereo not drawn) | 4.81 µM | – |
| O=S(=O)(NC1CCCc2c1[nH]c1ccccc21)c1cccnc1 (stereo not drawn) | > 100 µM | – |
| Cc1ccc(CNC2CCc3c([nH]c4ccccc34)C2)cc1 (stereo not drawn) | 4.1 µM | – |
| c1ccc2c3c([nH]c2c1)CC(NC1CCOCC1)CC3 (stereo not drawn) | > 100 µM | – |
| O=S(=O)(NC1CCc2c([nH]c3ccccc23)C1)c1cccnc1 (stereo not drawn) | > 100 µM | – |
| COc1cccc(C(=O)NC2CCc3c([nH]c4ccccc34)C2)c1 (stereo not drawn) | > 100 µM | – |
| Cc1ccc2[nH]c3c(c2c1)CCC(NCc1ccccc1)C3 (stereo not drawn) | 2.2 µM | – |
| O=S(=O)(NC1CCc2c([nH]c3ccccc23)C1)c1ccc(F)cc1 (stereo not drawn) | 9.5 µM | – |
| O=C(NC1CCc2c([nH]c3ccccc23)C1)c1cccc(F)c1 (stereo not drawn) | 100 µM | – |
| CC1CCC(NC2CCCc3c2[nH]c2ccccc32)C1 (stereo not drawn) | – | 15 µM |
| N#Cc1ccc(S(=O)(=O)NC2CCCc3c2[nH]c2ccccc32)cc1 (stereo not drawn) | > 100 µM | – |
| CC1CCC(NC2CCc3c([nH]c4ccccc34)C2)C1 (stereo not drawn) | 17.3 µM | – |
| c1ccc2c3c([nH]c2c1)CC(NC1CCCC1)CC3 (stereo not drawn) | 10 µM | – |

— BindingDB's records for doi:10.1016/j.ejmech.2017.02.062 (Padmashri Vikhe Patil College of Arts, 2017)
